Data taken from paper PMC2842018 (European journal of nuclear medicine and molecular imaging, 2008).

Experiments:
[1] = tested on: U-87MG cells (α3 integrin); assay: Fluorescence microscopy of U-87MG cells stained with biotinylated LXY1; format: cell-based, human
Procedure, shortened: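 U-87MG cells at 80–90% confluence were dissociated with 0.05% trypsin-EDTA. Each sample (3×10⁵ cells) was incubated with biotinylated peptide in PBS with 10% FBS and 1 mM MnCl2 for 30 min on ice, washed three times, given streptavidin-Alexa488 for 30 min and washed once. Cells were cytospun onto slides (2000 rpm, 2 min), mounted with DAPI medium and viewed by fluorescence microscopy. For blocking, unlabeled peptide or anti-α3 integrin antibody (clone P1B5) was co-incubated.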

α3 integrin = conditions: ovarian cancer, ref [7]; cited from earlier work
glioblastoma = glioblastoma patients, radiotherapy plus temozolomide; ref [1]; cited from earlier work

cdGLGBNc (disulfide) [LXY1]
blocking of cell staining by biotinylated LXY1 ([1]; excess unlabeled LXY1 or anti-α3 antibody (clone P1B5) as blocker, streptavidin-Alexa488): almost completely abolished

cDGXGXXc
binding preference and specificity (α3 integrin): bind preferentially to ovarian cancer with high specificity against α3 integrin

Cn1nnc2c(C(N)=O)ncn2c1=O [temozolomide]
median survival (glioblastoma): 14.6 months

cdGLGBNc-linker-linker-Biotin (disulfide) [LXY1-biotin]
staining of U-87MG cells ([1]; biotinylated LXY1 30 min, streptavidin-Alexa488 30 min, DAPI counterstain): Strong staining
